TNF necrop inh: TNF-alpha cell death inhibition in Jurkat FADD-/- cells; actives 0.068% (n = 220,000); Jurkat FADD-/- TNF necroptosis rescue, ATP luminescence, 24 h; 0 = TNF only, 100 = no-TNF cells; activation (protection from cell death), % at 10 µM;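 active = activation, meaning protection from cell death, of at least 50% relative to plate controls; inactive = activation below 50%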;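 note: necroptosis triggered by 40 ng/mL TNF-alpha added together with compound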
zVAD death inh: blocks zVAD induced death of L929 cells | L929 zVAD necroptosis rescue, ATP luminescence, 24 h; with zVAD 60 µM | viability rescue, % at 10 µM | actives 0.38% (n = 220,000);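 active = activation, scaled between plate controls, above about 75%, limit read from the data; inactive = activation under that limit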;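 note: 0% = zVAD with DMSO and 100% = DMSO alone without zVAD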
MDM2 E3 inh: blocks human Mdm2 ubiquitin ligase activity; Q00987; cell-based MDM2 ubiquitination luciferase reporter, 2 h; 0 = plate control, 100 = twice control, blank-subtracted; signal enhancement, % at 5 µM; actives 0.11% (n = 210,000); AID 1230;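 active = signal enhancement of 30% or more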;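 note: luminescence tracks abundance of the self-degrading MDM2-luciferase fusion protein; higher signal means inhibition of MDM2 E3 ligase activity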
Target sequence (Q00987 whole entry, looked up, the tested form may be a part): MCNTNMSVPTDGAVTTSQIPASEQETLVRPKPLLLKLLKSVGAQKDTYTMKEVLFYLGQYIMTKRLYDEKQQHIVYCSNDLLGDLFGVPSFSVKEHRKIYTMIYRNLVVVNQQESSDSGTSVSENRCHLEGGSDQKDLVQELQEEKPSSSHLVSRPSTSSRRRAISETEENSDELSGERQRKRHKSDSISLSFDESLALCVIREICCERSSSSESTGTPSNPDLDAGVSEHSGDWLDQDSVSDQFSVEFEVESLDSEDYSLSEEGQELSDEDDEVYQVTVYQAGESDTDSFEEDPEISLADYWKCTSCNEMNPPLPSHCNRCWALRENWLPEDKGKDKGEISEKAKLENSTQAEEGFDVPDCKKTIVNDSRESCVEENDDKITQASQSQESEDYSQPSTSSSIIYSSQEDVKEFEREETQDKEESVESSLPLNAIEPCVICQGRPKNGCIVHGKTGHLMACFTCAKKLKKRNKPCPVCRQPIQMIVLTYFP
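Material: stable MDM2–luciferase fusion reporter cells / Quantity: 2000 cells/well / Dosing: single 5 µM compound dose, 0.2% final DMSO / Buffer or medium: DMEM / Schedule: 4 h cell settling then 2 h compound exposure, 37 °C / Detection: luminescence with SteadyLite reagent, 15 min at room temperature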
Autophagy mod: alters autophagy in cells. MEF GFP-LC3 puncta imaging; test concentration mostly 10 µM. calls only at 10 µM (by protocol). actives 0.98% (n = 190,000). AID 463193;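 active = percentage of spot-positive cells more than 3 SD above its plate mean, without a fluorescence outlier flag or 80% toxicity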;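 note: spot-positive cell cutoff set from DMSO-treated cells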
Dynein transport: blocks dynein driven cargo transport along microtubules | 3617.4 mouse cells, GR-EGFP nuclear translocation imaging; test concentration mostly 20 µM; stimulated with dexamethasone, 1 µM; active compounds read low | z-score, hits read low | actives 0.47% (n = 220,000) | AID 1381;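 active = plate z-score of nuclear minus cytoplasmic receptor signal below a set negative limit, without overly bright fluorescence or cell loss, cut at about -3.5 in these data, passing the limit was not always enough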;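 note: z-score of nuclear minus cytoplasmic ring GR-EGFP intensity difference per well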
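Buffer or medium: tet-free, stripped-serum medium; reagent: dexamethasone at 1.0 µM final, 30 min; incubation: 48 h induction, 1 h compound, 30 min dex at 37 °C; measured by: formaldehyde fixation, Hoechst nuclear stain, 10x automated fluorescence imaging; read-out: nuclear-to-cytoplasmic GR-EGFP distribution per well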
* = called active by the depositor; i = inactive; / = no result shown; + = active, no number. Hits are enriched below; roughly 1.8% of the tested compounds scored in any of these assays.

SMILES | TNF necrop inh | zVAD death inh | MDM2 E3 inh | Autophagy mod | Dynein transport
Cc1cc(NC(=O)c2ccc(S(=O)(=O)N3CCOCC3)cc2)nc2c1c(=O)oc1ccccc12 | -15 | 0 | 0 | i | 0.049
CC1(C)CC(=O)C2=C(C1)OC(N)=C(C#N)C2c1cn(-c2ccccc2)nc1-c1ccc(F)cc1 (stereo unspecified) | -5 | 0 | -8 | + | -0.76
O=C(Cc1csc(Nc2nc(=S)[nH]c3ccccc23)n1)NCc1cccc(Cl)c1 | 1 | 1 | -8 | i | 0.71
Cn1c(=O)[nH]c(=O)c2c1nc1n2CCN1Cc1ccccc1 | -6 | 0 | 8 | i | 0.091
Cc1cc(=O)[nH]c(SCC(=O)Nc2nnc(CC(C)C)s2)n1 | -1 | 0 | -5 | i | 0.47
CCN1/C(=C\c2ccc3cc(C)ccc3[n+]2CC)Sc2cc(C)c(C)cc21 | -16 | 3 | -22 | + | -1.2
CC1CCCC(NC(=O)COC(=O)c2ccccc2[N+](=O)[O-])C1C (stereo unspecified) | 0 | 1 | -10 | + | 0.095
O=[N+]([O-])c1ccc(Cl)cc1Sc1nc2ccccc2o1 | -2 | 0 | / | + | -1.2
CC(C)(C)c1nc(SCC(=O)c2ccccc2)c2ccccc2n1 | -1 | 4 | 2 | + | 0.15
Cc1c(N=C2N=C(NC(=O)c3cccs3)c3ccccc32)c(=O)n(-c2ccccc2)n1C | -8 | 58 | -25 | + | -0.93
c1ccc(CSc2nnc(-c3ccco3)o2)cc1 | 52* | -1 | -18 | / | -0.33
COc1ccc(CCNc2cc(N3CCN(C(=O)c4ccccc4F)CC3)ccc2[N+](=O)[O-])cc1OC | -17 | 5 | -7 | + | -0.49
COCCn1c(SCCOc2ccccc2)nc2ccccc2c1=O | 1 | 1 | -13 | i | -1.1
O=C1ON=C(c2ccccc2)/C1=C/c1ccc(OS(=O)(=O)c2ccccc2)cc1 | 1 | 1 | -22 | i | -4*
Cc1ccc(S(=O)(=O)N2CCC(c3nc4c(nnn4Cc4ccccc4)c(=O)[nH]3)CC2)cc1 | -2 | 1 | -5 | + | 0.88
COCCCN1C(=O)CS/C1=N\S(=O)(=O)c1ccccc1 | 0 | 1 | -9 | / | 0.4
O=c1[nH]c2cc([N+](=O)[O-])c([N+](=O)[O-])cc2[nH]c1=O | 1 | 2 | -13 | i | -1
CC(=O)Nc1sc(N)nc1-c1ccccc1 | -1 | 1 | -13 | + | -0.75
CCOC(=O)c1cc2oc(C(c3nnnn3C3CCCCC3)N3CCOCC3)cc2[nH]1 (stereo unspecified) | 1 | -1 | -1 | + | -0.71
Cc1ccc(-c2[nH]ncc2/C=N/n2c(COc3ccccc3)nc3ccccc3c2=O)cc1 | -1 | 4 | -2 | + | 0.98
CSc1nc(O)c(/C=C2\C=Nc3ccccc32)[nH]1 | 2 | 6 | -11 | i | -0.43
O=C(CCN1C(=O)C2CCCCC2C1=O)Nc1ccc(F)c(F)c1F (stereo unspecified) | 1 | 0 | -24 | + | 0.55
CCOC(=O)C1CCN(C(=S)Nc2ccc(Cl)cc2C)CC1 | 0 | 0 | -13 | i | -0.62
FC(F)(F)c1cc(C(F)(F)F)c2ccc(N3CCN(c4ccc(Cl)cc4)CC3)nc2n1 | -4 | 1 | -5 | i | -0.42
O=C(O)c1cn(-c2ccc(F)c(F)c2)c2c(F)c(F)c(F)c(F)c2c1=O | -7 | -1 | -2 | i | -6.4*
SMILES | TNF necrop inh | zVAD death inh | MDM2 E3 inh | Autophagy mod | Dynein transport
CC(C)c1nc(C(=O)N2CCCC(CCC(=O)N(C)CCc3ccccn3)C2)cs1 (stereo unspecified) | 1 | 0 | -5 | i | 0.28
O=C(COc1ccccc1Cl)NC(=O)NC1CCCC1 | 57* | 1 | -8 | i | -0.24
Cc1nc(CN(C)C(=O)c2ccccc2OC2CCN(S(C)(=O)=O)CC2)cs1 | 1 | 2 | 7 | + | 0.29
COc1ccc(-c2nc(C)c(C(C)=O)n2O)cc1OC | -3 | -1 | 6 | + | 0.18
CCOC(=O)COc1ccc(C2CC(C)=NN2c2ccccc2)cc1 (stereo unspecified) | 2 | 8 | 32* | i | -0.17
COc1ccc(S(=O)(=O)N2CCOC2CNC(=O)C(=O)NCCc2ccc(OC)c(OC)c2)cc1 (stereo unspecified) | -2 | 0 | -3 | + | 0.33
O=C1CCN(S(=O)(=O)c2cccs2)c2ccc(C(F)(F)F)cc2N1 | 0 | 2 | 0 | i | -0.59
Cn1c(N)c(C(=O)Nc2ccc(-c3ccccc3)cc2)sc1=S | -6 | 0 | -5 | / | 1.7
Cc1nnc(Sc2cc(C(=O)NC3CC3)c3ccccc3n2)s1 | 4 | 42 | -4 | / | -0.36
Cc1ccc(S(=O)(=O)N2CCOCC2)cc1NC(=O)COC(=O)c1cc(=O)c2ccccc2o1 | 3 | 0 | -17 | + | 0.25
COc1ccc(C(=O)NNC(=O)Cc2ccc(Cl)cc2)cc1 | 0 | 7 | 1 | i | -0.21
Cc1ccc(C(=O)OC(C)CN2CCN(C)CC2)cc1 (stereo unspecified) | 7 | -1 | -6 | / | 0.33
COc1cccc(NC(=O)N2CCN(c3cccc(C)c3C)CC2)c1 | -1 | 1 | -4 | + | 0.33
COc1ccc(/C=C/C(=O)c2cc(F)ccc2OC(=O)c2ccccc2)cc1OC | -21 | 0 | / | i | -2
CC(=O)N1CCc2cc(S(=O)(=O)NCCC(=O)N3CCN(Cc4ccccc4)CC3)ccc21 | -7 | 0 | 14 | + | 3.1
CN(C)C(CNc1ccc([N+](=O)[O-])cc1C#N)c1ccccc1 (stereo unspecified) | 2 | 0 | 3 | i | 0.045
COc1ccc(N2CCN(C(=O)Nc3cccc(C(F)(F)F)c3)CC2)cc1 | 2 | 0 | -10 | i | 0.88
COc1ccc(S(=O)(=O)/N=C2/C=CC(=O)C(C)=C2C)cc1 | -9 | 6 | -14 | i | -1.3
Cc1ccc(NC(=S)NNC(=O)CSc2nc3ccccc3c(=O)n2-c2ccc(C)cc2)cc1 | 3 | 0 | / | i | -1.2
CCOc1ccccc1NC(=O)C(NCC1(N2CCCCC2)CCCCC1)c1ccccc1 (stereo unspecified) | -1 | -2 | -21 | + | 0.17
CC(=O)Nc1c(O)nc(SCC(=O)Nc2nnc(CC(C)C)s2)[nH]c1=O | 1 | 1 | -2 | + | 1
COc1ccc(C2c3[nH]c4ccccc4c3CCN2Cc2cccn2-c2ncccn2)cc1C (stereo unspecified) | 2 | -1 | -8 | + | -0.18
COc1cccc(-c2cc(C(F)(F)F)c(C#N)c(=O)[nH]2)c1 | -1 | 2 | 10 | + | -0.82
CC(/C=C/c1cccc([N+](=O)[O-])c1)=N\NC(=O)c1ccncc1 | 2 | 0 | -4 | i | -0.7
O=C(c1ccco1)N1CCN(C(=O)c2cc3c(=O)oc4ccccc4c3s2)CC1 | -1 | -1 | 9 | + | -0.56
CN(C)CCCNc1oc(-c2ccc(Cl)cc2)nc1C#N | 2 | 2 | -1 | i | 1

Screens deposited in PubChem by several laboratories.
